What was measured:
Leukotriene B4 receptor [1] = target: T1, Leukotriene B4 receptor (Homo sapiens, UniProt Q9NPC1+Q15722); assay: In vitro leukotriene B4 receptor binding potency determined by displacement of [3H]- LTB4 from human neutrophils (PMNs)
How it was run: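 Intact human neutrophils from citrated venous blood (HESPAN sedimentation, Ficoll-Paque, hypotonic lysis), 3 × 10⁶ cells in HBSS with 0.5 nM [³H]LTB₄ and compound, 20 min at 0 °C. Bound label collected by filtration, filters washed with ice-cold HBSS, then scintillation-counted. Nonspecific binding taken with 300 nM LTB₄. Compound stocks 10 mM in DMSO, final DMSO 0.35%.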

Leukotriene B4 receptor [2] = target: T1, Leukotriene B4 receptor; assay: LTB4 receptor antagonistic activity as inhibition of LTB4-induced [Ca2+] release from human PMNs; format: functional
How it was run: (§1)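 Human neutrophils from citrated venous blood (HESPAN sedimentation, centrifugal elutriation) loaded with 0.2 μM Fura-2 AM for 30 min at 37 °C, then held at 2 × 10⁶ cells/mL. Ca²⁺ and Mg²⁺ added back at 37 °C; compound given 40 s before 1 nM LTB₄; fluorescence change followed. Ki = IC50/(1 + [LTB₄]/EC50 of LTB₄). Final DMSO 0.35%.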

Mus musculus [3] = assay: Inhibition of Arachidonic acid (AA)-induced ear edema was determined at dosing of 17 hr challenge; expressed as myeloperoxide activity (MPO) at 10 mg/kg; 0/0; format: functional
Mus musculus [4] = assay: Inhibition of Arachidonic acid (AA)-induced ear edema was determined at dosing of 17 hr challenge; expressed as myeloperoxide activity (MPO) at 10 mg/kg; 27/0; format: functional
Mus musculus [5] = assay: Inhibition of Arachidonic acid (AA)-induced ear edema was determined at dosing of 0.5 h challenge; expressed as myeloperoxide activity (MPO) at 3 mg/kg; 39/58; format: functional
Mus musculus [6] = assay: Inhibition of Arachidonic acid (AA)-induced ear edema was determined at dosing of 0.5 hr challenge; expressed as myeloperoxide activity (MPO) at 0.1 mg/kg; 21/15; format: functional
Mus musculus [7] = assay: Inhibition of Arachidonic acid (AA)-induced ear edema was determined at dosing of 17 hr challenge; expressed as myeloperoxide activity (MPO) at 10 mg/kg; 40/55; format: functional
Mus musculus [8] = assay: Inhibition of Arachidonic acid (AA)-induced ear edema was determined at dosing of 0.5 hr challenge; expressed as myeloperoxide activity (MPO) at 1 mg/kg; 24/24; format: functional
Mus musculus [9] = assay: Inhibition of Arachidonic acid (AA)-induced ear edema was determined at dosing of 17 hr challenge; expressed as myeloperoxide activity (MPO) at 3 mg/kg; 25/12; format: functional
Mus musculus [10] = assay: Inhibition of Arachidonic acid (AA)-induced ear edema was determined at dosing of 17 hr challenge; expressed as myeloperoxide activity (MPO) at 10 mg/kg; 46/54; format: functional
Mus musculus [11] = assay: Inhibition of Arachidonic acid (AA)-induced ear edema was determined at dosing of 0.5 hr challenge; expressed as myeloperoxide activity (MPO) at 1 mg/kg; 26/32; format: functional
Mus musculus [12] = assay: Inhibition of Arachidonic acid (AA)-induced ear edema was determined at dosing of 0.5 hr challenge; expressed as myeloperoxide activity (MPO) at 3 mg/kg; 52/58; format: functional
Mus musculus [13] = assay: Inhibition of Arachidonic acid (AA)-induced ear edema was determined at dosing of 17 hr challenge; expressed as myeloperoxide activity (MPO) at 3 mg/kg; 34/15; format: functional
Mus musculus [14] = assay: Inhibition of Arachidonic acid (AA)-induced ear edema was determined at dosing of 17 h challenge; expressed as myeloperoxide activity (MPO) at 10 mg/kg; 55/55; format: functional
Mus musculus [15] = assay: Inhibition of Arachidonic acid (AA)-induced ear edema was determined at dosing of 0.5 h challenge; expressed as myeloperoxide activity (MPO) at 1 mg/kg; 41/41; format: functional
Mus musculus [16] = assay: Inhibition of Arachidonic acid (AA)-induced ear edema was determined at dosing of 17 hr challenge; expressed as myeloperoxide activity (MPO) at 3 mg/kg; 29/26; format: functional
[17] = target: Leukotriene B4 receptor 1 (Homo sapiens, UniProt Q15722); assay: Leukotriene B4 receptor antagonistic activity was measured by the inhibition of LTB4 induced [Ca2+] release from human PMNs; format: functional; how it was run: as §1
Mus musculus [18] = assay: Inhibition of Arachidonic acid (AA)-induced ear edema was determined at dosing of 17 hr challenge; expressed as myeloperoxide activity (MPO) at 3 mg/kg; 44/53; format: functional
Mus musculus [19] = assay: Inhibition of Arachidonic acid (AA)-induced ear edema was determined at dosing of 0.5 h challenge; expressed as myeloperoxide activity (MPO) at 1 mg/kg; 32/38; format: functional
Mus musculus [20] = assay: Inhibition of Arachidonic acid (AA)-induced ear edema was determined at dosing of 17 hr challenge; expressed as myeloperoxide activity (MPO) at 10 mg/kg; 59/67; format: functional
Mus musculus [21] = assay: Inhibition of Arachidonic acid (AA)-induced ear edema was determined at dosing of 0.5 hr challenge; expressed as myeloperoxide activity (MPO) at 3 mg/kg; 45/53; format: functional
Mus musculus [22] = assay: Inhibition of Arachidonic acid (AA)-induced ear edema was determined at dosing of 17 hr challenge; expressed as myeloperoxide activity (MPO) at 10 mg/kg; 19/30; format: functional
Mus musculus [23] = assay: Inhibition of Arachidonic acid (AA)-induced ear edema was determined at dosing of) 17 hr challenge; expressed as myeloperoxide activity (MPO) at 10 mg/kg; 33/2; format: functional
Mus musculus [24] = assay: Inhibition of Arachidonic acid (AA)-induced ear edema was determined at dosing of 17 hr challenge; expressed as myeloperoxide activity (MPO) at 10 mg/kg; 1/1; format: functional
Mus musculus [25] = assay: Inhibition of Arachidonic acid (AA)-induced ear edema was determined at dosing of 0.5 hr challenge; expressed as myeloperoxide activity (MPO) at 0.1 mg/kg; 41/49; format: functional
Mus musculus [26] = assay: Inhibition of Arachidonic acid (AA)-induced ear edema was determined at dosing of 0.5 hr challenge; expressed as myeloperoxide activity (MPO) at 3 mg/kg; 56/71; format: functional
Mus musculus [27] = assay: Inhibition of Arachidonic acid (AA)-induced ear edema was determined at dosing of 0.5 hr challenge; expressed as myeloperoxide activity (MPO) at 1 mg/kg; 50/67; format: functional
Mus musculus [28] = assay: Inhibition of Arachidonic acid (AA)-induced ear edema was determined at dosing of 17 hr challenge; expressed as myeloperoxide activity (MPO) at 10 mg/kg; 27/31; format: functional
Mus musculus [29] = assay: Inhibition of Arachidonic acid (AA)-induced ear edema was determined at dosing of 0.5 hr AA challenge; expressed as myeloperoxide activity (MPO) at 1 mg/kg; 14/0; format: functional

Chain of Leukotriene B4 receptor 1 (Q15722 whole entry): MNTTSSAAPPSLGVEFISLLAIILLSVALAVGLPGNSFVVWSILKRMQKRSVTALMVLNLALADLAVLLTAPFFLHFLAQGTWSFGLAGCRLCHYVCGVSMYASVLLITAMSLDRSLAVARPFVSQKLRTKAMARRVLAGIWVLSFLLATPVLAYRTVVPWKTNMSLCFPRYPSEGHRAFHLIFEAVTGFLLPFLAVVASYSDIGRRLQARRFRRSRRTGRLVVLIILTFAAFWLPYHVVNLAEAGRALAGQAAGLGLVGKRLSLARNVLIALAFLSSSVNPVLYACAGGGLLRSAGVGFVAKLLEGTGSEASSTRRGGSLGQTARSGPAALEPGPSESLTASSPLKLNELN

Row | Compound | IC50 (Leukotriene B4 receptor [1]) | Ki (Leukotriene B4 receptor [2]) | further results
1 | CCN(CC)C(=O)/C=C(\C)c1ccc(OCc2c(Cl)cccc2Cl)c(OCC(=O)O)c1 | 31 nM | 14 nM | Punch weight/MPO activity (Mus musculus [3]): 0
2 | C/C(=C\C(=O)N(C(C)C)C(C)C)c1ccc(OC(C)c2ccccc2)cc1 (stereo not drawn) | 1100 nM | – | –
3 | CCN(CC)C(=O)/C=C(\C)c1ccc(CCc2ccccc2)c(OCC(=O)O)c1 | 56 nM | 7.7 nM | Punch weight/MPO activity (Mus musculus [4]): 27
4 | CCN(CC)C(=O)/C=C(\C)c1ccc(-c2ccccc2)cc1 | > 10000 nM | – | –
5 | CCN(CC)C(=O)/C=C(\C)c1ccc(OC(C)c2ccccc2)c(OCCC(=O)O)c1 (stereo not drawn) | 128 nM | 81 nM | Punch weight/MPO activity (Mus musculus [5]): <39; Punch weight/MPO activity (Mus musculus [6]): 21; Punch weight/MPO activity (Mus musculus [7]): <40; Punch weight/MPO activity (Mus musculus [8]): <24; Punch weight/MPO activity (Mus musculus [9]): <25
6 | CCN(CC)C(=O)/C=C(\C)c1ccc(OC(C)c2ccccc2)c(C(=O)O)c1 (stereo not drawn) | 884 nM | – | –
7 | CCN(CC)C(=O)/C=C(\C)c1ccc(OCc2c(F)cccc2F)c(OCC(=O)O)c1 | 56 nM | 18 nM | Punch weight/MPO activity (Mus musculus [10]): <46; Punch weight/MPO activity (Mus musculus [11]): <26; Punch weight/MPO activity (Mus musculus [12]): <52; Punch weight/MPO activity (Mus musculus [13]): <34
8 | CCN(CC)C(=O)/C=C(\C)c1ccc(OC(C)c2ccccc2)c(CC(=O)O)c1 (stereo not drawn) | 81 nM | 9.5 nM | Punch weight/MPO activity (Mus musculus [14]): <55; Punch weight/MPO activity (Mus musculus [15]): <41; Punch weight/MPO activity (Mus musculus [16]): <29
9 | C/C(=C\C(=O)N1CCCCC1)c1ccc(OC(C)c2ccccc2)cc1 (stereo not drawn) | 5800 nM | – | –
10 | CCN(CC)C(=O)/C=C(\C)c1ccc(Oc2ccccc2)c(OCC(=O)O)c1 | 2400 nM | – | –
11 | CCN(CC)C(=O)CC(C)c1ccc(OC(C)c2ccccc2)cc1 (stereo not drawn) | 4300 nM | – | –
12 | CCN(CC)C(=O)/C=C(\C)c1ccc(OCc2ccccc2)c(OCC(=O)O)c1 | 182 nM | 82 nM | –
13 | CCN(CC)C(=O)/C=C(\C)c1ccc(OC(C)c2ccccc2)cc1 (stereo not drawn) | 744 nM | – | –
14 | CCN(CC)C(=O)/C=C/c1ccc(OC(C)c2ccccc2)cc1 (stereo not drawn) | 1600 nM | – | –
15 | C/C(=C\C(=O)N(C)C)c1ccc(OC(C)c2ccccc2)cc1 (stereo not drawn) | 2100 nM | – | –
16 | CCN(CC)C(=O)/C=C(\C)c1ccc(OC(C)c2ccccc2)c(CCC(=O)O)c1 (stereo not drawn) | 48 nM | – | Ki [17]: 9.5 nM
17 | CCN(CC)C(=O)/C=C(\C)c1ccc(OC(C)c2ccccc2)cc1OCC(=O)O (stereo not drawn) | 2225 nM | – | –

Row | Compound | IC50 (Leukotriene B4 receptor [1]) | Ki (Leukotriene B4 receptor [2]) | further results
18 | CCN(CC)C(=O)/C=C(\C)c1ccc(O[C@H](C)c2ccccc2)c(CC(=O)O)c1 | 536 nM | – | –
19 | CCCN(CCC)C(=O)/C=C(\C)c1ccc(OC(C)c2ccccc2)cc1 (stereo not drawn) | 1400 nM | – | –
20 | CCNC(=O)/C=C(\C)c1ccc(OC(C)c2ccccc2)cc1 (stereo not drawn) | 2000 nM | – | –
21 | CCN(CC)C(=O)/C=C(\C)c1ccc(OCc2c(F)cccc2F)c(CC(=O)O)c1 | 87 nM | 22 nM | Punch weight/MPO activity (Mus musculus [18]): 44; Punch weight/MPO activity (Mus musculus [19]): <32; Punch weight/MPO activity (Mus musculus [20]): <59; Punch weight/MPO activity (Mus musculus [21]): <45
22 | CCN(CC)C(=O)/C=C(\C)c1ccc(OCc2ccccc2F)c(OCC(=O)O)c1 | 119 nM | 27 nM | Punch weight/MPO activity (Mus musculus [22]): <19
23 | CCN(CC)C(=O)/C=C(\C)c1ccc(O[C@@H](C)c2ccccc2)c(CC(=O)O)c1 | 39 nM | – | –
24 | CCN(CC)C(=O)/C=C(\C)c1ccc(OC(C)C)cc1 | > 10000 nM | – | –
25 | CCN(CC)C(=O)/C=C(\C)c1ccc(OCc2ccccc2)cc1 | 7900 nM | – | –
26 | COc1ccc(C(=O)O)cc1NC(=O)/C=C(\C)c1ccc(OC(C)c2ccccc2)cc1 (stereo not drawn) | > 10000 nM | – | –
27 | CCN(CC)C(=O)/C=C(\C)c1ccc(OC(C)c2ccccc2)c(OCCCC(=O)O)c1 (stereo not drawn) | 216 nM | – | –
28 | CCN(CC)C(=O)/C=C(\C)c1ccc(OCc2ccccc2Cl)c(OCC(=O)O)c1 | 67 nM | 16 nM | Punch weight/MPO activity (Mus musculus [23]): <33
29 | CCN(CC)C(=O)/C=C(\C)c1ccc(SCc2ccccc2)c(OCC(=O)O)c1 | 34 nM | 26 nM | Punch weight/MPO activity (Mus musculus [24]): 1
30 | CCN(CC)C(=O)/C=C(\C)c1cc(OCC(=O)O)cc(OC(C)c2ccccc2)c1 (stereo not drawn) | 84 nM | 11.2 nM | –
31 | CCN(CC)C(=O)/C=C(\C)c1ccc(OC(C)c2ccccc2)c(OCC(=O)O)c1 (stereo not drawn) | 50 nM | 9.1 nM | Punch weight/MPO activity (Mus musculus [25]): <41; Punch weight/MPO activity (Mus musculus [26]): <56; Punch weight/MPO activity (Mus musculus [27]): <50; Punch weight/MPO activity (Mus musculus [28]): <27
32 | CCN(CC)C(=O)/C=C(\C)c1ccc(OC(C)c2ccccc2)c(O)c1 (stereo not drawn) | 420 nM | – | –
33 | CCN(CC)C(=O)/C=C(\C)c1ccc(OC(c2ccccc2)c2ccccc2)c(OCC(=O)O)c1 | 64 nM | 5.2 nM | Punch weight/MPO activity (Mus musculus [29]): 14

Source: ChEMBL document CHEMBL1132199, “Carboxy-substituted cinnamides: a novel series of potent, orally active LTB4 receptor antagonists” (J Med Chem, 1999)
